Measured values as given in ChEMBL document CHEMBL2331495, “Novel pyrazole derivatives as neutral CB₁ antagonists with significant activity towards food intake” (Eur J Med Chem, 2013).
Calls of active or inactive are those of the source. The calls are words filed in the database; no cut-off is given here.

How the values were obtained:
[1] = molecular target: Cannabinoid receptor 1 (Mus musculus) (UniProt P47746); conditions: N1E-115, 1 uM
[2] = test system: Mus musculus; test: Toxicity in C57Bl6/J mouse assessed as locomotion blockage at 20 mg/kg, ip; assay type: organism-based; set-up: dose 20 mg/kg, route intraperitoneal; conditions: in vivo
Outline: (§1)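 Fasted C57Bl6/J mice from the food-intake test were given 20 mg/kg ip in saline with Tween 80 and ethanol (each 2.5 wt%).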

[3] = molecular target: Cannabinoid receptor 1 (Mus musculus) (UniProt P47746); test: Agonist activity at CB1 receptor in mouse N1E-115 cells assessed as increase in ERK1/2 phosphorylation after 10 mins by Western blot analysis; assay type: cell-based
Outline: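 N1E-115 cells were grown in high-glucose DMEM with 10% FBS at 37 °C, 5% CO2. They were exposed for 10 min to compounds in D-PBS with 1% DMSO, then lysed at 4 °C. P-ERK 1/2 was measured by western blot at 40 µg total protein and expressed as percentage of vehicle. Five independent experiments; one-way ANOVA.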

[4] = test system: Mus musculus; test: Increase in food intake in fasted C57Bl6/J mouse at 3 to 10 mg/kg, ip administered 15 mins prior to food presentation measured after 3 hrs; assay type: functional, organism-based
[5] = test system: Mus musculus; test: Toxicity in C57Bl6/J mouse assessed as mortality at 20 mg/kg, ip; assay type: organism-based; set-up: dose 20 mg/kg, route intraperitoneal; conditions: in vivo
Outline: as §1

[6] = test system: Mus musculus; test: Reduction of food intake in fasted C57Bl6/J mouse at 3 to 10 mg/kg, ip administered 15 mins prior to food presentation measured after 1 hr; assay type: functional, organism-based
Outline: (§2)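 Male-unspecified C57Bl6/J mice (20-25 g) were housed singly on a reverse light-dark cycle and fasted 18 h. Compounds in saline with 2.5% Tween 80 and 2.5% ethanol, or vehicle, were given ip; food was presented 15 min later. Intake was recorded over 3 h. Mean ± SEM; two-way ANOVA with Bonferroni test.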

[7] = molecular target: Cannabinoid receptor 1 (Mus musculus) (UniProt P47746); test: Neutral antagonist activity at CB1 receptor in albino CD1 mouse vas deferens assessed as rightward shift in WIN 55,212-2 concentration response curve for electrically evoked contractions at 0.1 to 10 uM treated 20 mins before first addition of WIN 55,212-2
Outline: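 Vas deferens from male albino CD1 mice, electrically stimulated as for twitch studies, in Krebs-Henseleit at 37 °C. Compound at a fixed concentration (0.1, 1 or 10 μM; DMSO ≤0.1%) was added 20 min before cumulative WIN 55,212-2. Inhibition of twitches was expressed as percentage of the pre-WIN amplitude; mean ± SEM.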

[8] = molecular target: Cannabinoid receptor 2 (Mus musculus, UniProt P47936); test: Displacement of [3H]CP55940 from CB2 receptor in CD1 mouse spleen membrane by liquid scintillation counting analysis; assay type: cell membranes
[9] = species on record: Mus musculus; test: Selectivity ratio of Ki for CB1 receptor in CD1 mouse brain membrane without cerebellum to Ki for CB2 receptor in CD1 mouse spleen membrane; assay type: cell membranes
[10] = test system: Mus musculus; test: Reduction of food intake in fasted C57Bl6/J mouse at 10 to 20 mg/kg, ip administered 15 mins prior to food presentation measured after 1 to 3 hrs; assay type: functional, organism-based
Outline: as §2

[11] = molecular target: Cannabinoid receptor 1 (Homo sapiens) (UniProt P21554); test: Intrinsic activity at human recombinant CB1 receptor transfected in CHO cells assessed as effect on [35S]GTPgammaS binding up to 0.1 uM after 1 hr by liquid scintillation spectrometry; assay type: functional, cell-based
Outline: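 […] used CHO cells expressing human recombinant CB1, incubated with [³⁵S]GTPγS and a range of compound concentrations alone for 1 h at 37 °C. The reaction was stopped with ice-cold Tris/BSA, filtered on glass-fibre filters and read by liquid scintillation spectrometry. Data are percentage stimulation over basal, mean ± SEM of five experiments.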

[12] = molecular target: Cannabinoid receptor 1 (Mus musculus) (UniProt P47746); test: Neutral antagonist activity at CB1 receptor in mouse N1E-115 cells assessed as inhibition of WIN 55,212-2-induced ERK1/2 phosphorylation at 125 to 500 nM treated 5 mins prior to WIN 55,212-2 challenge by Western blot analysis; assay type: cell-based
Outline: (§3)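 N1E-115 cells were pretreated for 5 min with compound (0.1-1.0 μM; dissolved in D-PBS with 1% DMSO), then exposed for 10 min to WIN55,212-2 (25 nM). Lysates (40 µg total protein) were western blotted for P-ERK 1/2 and expressed as percentage of vehicle. Five independent experiments; one-way ANOVA.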

[13] = molecular target: Cannabinoid receptor 1 (Mus musculus, UniProt P47746); test: Displacement of [3H]CP55940 from CB1 receptor in CD1 mouse brain membrane without cerebellum by liquid scintillation counting analysis; assay type: cell membranes
[14] = test system: Mus musculus; test: Reduction of food intake in fasted C57Bl6/J mouse at 10 to 20 mg/kg, ip administered 15 mins prior to food presentation measured for 2 hrs; assay type: functional, organism-based
Outline: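 C57Bl6/J mice (20-25 g), housed singly on a reverse light-dark cycle and fasted 18 h. Dosed ip at 10 and 20 mg/kg in saline with Tween 80 and ethanol (each 2.5 wt%). Weighed food presented 15 min later; intake followed over 3 h. Mean ± SEM; two-way ANOVA with Bonferroni post hoc versus vehicle.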

[15] = molecular target: Cannabinoid receptor 1 (Mus musculus) (UniProt P47746); test: Intrinsic activity at CB1 receptor in albino CD1 mouse vas deferens assessed as increase in amplitude of electrically evoked contractions at 0.1 to 100 uM
Outline: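 Vas deferens from male albino CD1 mice (30-40 g) was held at 0.5 g tension in Krebs-Henseleit at 37 °C, gassed with 95% O2/5% CO2. Twitches were evoked by 0.5-s trains of three 0.5-ms pulses at 110% maximal voltage, 0.1 Hz. Compounds (DMSO ≤0.1%) were added once responses were reproducible. Contraction amplitude was compared with control; mean ± SEM, n=5; ANOVA with Bonferroni test.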

[16] = test system: Mus musculus; test: Reduction of food intake in fasted C57Bl6/J mouse at 10 to 20 mg/kg, ip administered 15 mins prior to food presentation measured after 2 to 3 hrs; assay type: functional, organism-based
Outline: as §2

[17] = test system: Mus musculus; test: Toxicity in C57Bl6/J mouse assessed as observable adverse events at 20 mg/kg, ip; assay type: organism-based; set-up: dose 20 mg/kg, route intraperitoneal; conditions: in vivo
[18] = molecular target: Cannabinoid receptor 1 (Mus musculus) (UniProt P47746); test: Neutral antagonist activity at CB1 receptor in mouse N1E-115 cells assessed as inhibition of WIN 55,212-2-induced ERK1/2 phosphorylation at 1 uM treated 5 mins prior to WIN 55,212-2 challenge by Western blot analysis; assay type: cell-based
Outline: as §3

Sequence of Cannabinoid receptor 1 (Homo sapiens) (P21554 whole entry): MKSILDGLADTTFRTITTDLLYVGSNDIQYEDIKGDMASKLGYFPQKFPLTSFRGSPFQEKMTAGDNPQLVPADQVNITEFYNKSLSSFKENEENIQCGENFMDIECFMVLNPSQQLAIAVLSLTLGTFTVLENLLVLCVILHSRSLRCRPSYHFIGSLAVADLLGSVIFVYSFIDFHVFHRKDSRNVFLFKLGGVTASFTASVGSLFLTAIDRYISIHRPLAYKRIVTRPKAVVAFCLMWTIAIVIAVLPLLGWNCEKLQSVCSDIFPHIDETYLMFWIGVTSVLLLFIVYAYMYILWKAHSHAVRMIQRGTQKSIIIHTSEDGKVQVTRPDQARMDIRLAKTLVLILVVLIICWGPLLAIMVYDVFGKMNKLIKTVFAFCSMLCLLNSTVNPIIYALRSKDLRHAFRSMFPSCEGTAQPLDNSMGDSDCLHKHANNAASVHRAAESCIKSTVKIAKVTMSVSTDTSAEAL
Sequence of Cannabinoid receptor 2 (P47936 whole entry): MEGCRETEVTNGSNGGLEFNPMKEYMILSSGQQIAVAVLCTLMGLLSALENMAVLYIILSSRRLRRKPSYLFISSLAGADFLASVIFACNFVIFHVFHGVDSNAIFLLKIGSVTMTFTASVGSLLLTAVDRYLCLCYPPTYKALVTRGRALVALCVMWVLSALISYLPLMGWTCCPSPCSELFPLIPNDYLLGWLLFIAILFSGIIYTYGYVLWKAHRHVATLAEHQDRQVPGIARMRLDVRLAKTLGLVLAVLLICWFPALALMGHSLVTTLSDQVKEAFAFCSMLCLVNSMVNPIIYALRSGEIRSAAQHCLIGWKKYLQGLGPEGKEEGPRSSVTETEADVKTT
Sequence of Cannabinoid receptor 1 (P47746 whole entry): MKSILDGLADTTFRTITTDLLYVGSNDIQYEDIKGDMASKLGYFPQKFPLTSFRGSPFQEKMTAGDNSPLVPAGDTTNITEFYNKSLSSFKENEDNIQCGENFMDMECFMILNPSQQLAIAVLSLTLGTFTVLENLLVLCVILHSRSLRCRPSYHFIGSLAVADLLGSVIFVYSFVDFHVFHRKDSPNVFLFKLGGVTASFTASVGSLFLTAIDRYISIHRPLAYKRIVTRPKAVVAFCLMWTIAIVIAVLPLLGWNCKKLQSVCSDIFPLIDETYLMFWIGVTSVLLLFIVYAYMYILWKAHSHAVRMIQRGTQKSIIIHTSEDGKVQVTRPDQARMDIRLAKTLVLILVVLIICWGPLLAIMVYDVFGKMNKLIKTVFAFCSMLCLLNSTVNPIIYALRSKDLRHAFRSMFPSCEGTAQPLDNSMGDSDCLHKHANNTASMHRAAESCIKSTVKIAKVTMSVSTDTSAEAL
Sequence of Cannabinoid receptor 1 (Mus musculus) (P47746 whole entry): as above

Row | SMILES | Activity [3] | Activity [7] | Ki [8] [nM] | Ratio Ki [9] | Intrinsic activity [11] | inhibition [12] | Ki [13] [nM] | Intrinsic activity [15] | inhibition [18] | inhibition [1] | Activity [2] | Activity [4] | Activity [5] | Activity [6] | Activity [10] | Activity [14] | Activity [16] | Activity [17]
1 | Cc1c(C(=O)NN2CCCCC2)nn(-c2ccc(Cl)cc2Cl)c1-c1ccc(Cl)cc1 [RIMONABANT] | inactive | – | – | – | – | – | – | – | – | Active | Toxic | Active | Toxic | Active | – | – | – | –
2 | Cc1c(/C=C/C2CCCCC2)nn(-c2ccc(Cl)cc2Cl)c1-c1ccc(Cl)cc1 | inactive | Active | 3800 | 0.003 | – | Active | 11.2 | inactive | – | – | – | – | – | – | – | Active | – | –
3 | Cc1c(C(O)CC2CCCCC2)nn(-c2ccc(Cl)cc2Cl)c1-c1ccc(Cl)cc1 (racemic) | inactive | Active | 4200 | – | inactive | – | – | inactive | Active | – | – | – | – | – | Active | – | – | –
4 | Cc1c(C(NN2CCCCC2)C(F)(F)F)nn(-c2ccc(Cl)cc2Cl)c1-c1ccc(Cl)cc1 (racemic) | inactive | Active | > 5000 | < 0.057 | – | – | 287 | inactive | Active | – | – | – | – | – | – | – | – | –

Continued by falling Ki [8], values first:

Row | Activity [3] | Activity [7] | Ki [8] [nM] | Ratio Ki [9] | Intrinsic activity [11] | inhibition [12] | Ki [13] [nM] | Intrinsic activity [15] | inhibition [18] | SMILES | inhibition [1] | Activity [2] | Activity [4] | Activity [5] | Activity [6] | Activity [10] | Activity [14] | Activity [16] | Activity [17]
5 | – | Active | 4000 | 0.103 | – | – | 412 | inactive | – | Cc1c(/C(F)=C\C2CCCCC2)nn(-c2ccc(Cl)cc2Cl)c1-c1ccc(Cl)cc1 | – | – | – | – | – | – | – | – | –
6 | inactive | Active | 2230 | 0.021 | inactive | Active | 46.1 | – | – | Cc1c(C(=O)CC2CCCCC2)nn(-c2ccc(Cl)cc2Cl)c1-c1ccc(Cl)cc1 | – | – | – | – | – | Active | – | – | –
7 | inactive | Active | 1950 | 0.013 | inactive | Active | 25.8 | inactive | – | Cc1c(/C(F)=C/C2CCCCC2)nn(-c2ccc(Cl)cc2Cl)c1-c1ccc(Cl)cc1 | – | – | – | – | – | – | – | Active | Non-toxic
